# Measured values reported in ChEMBL document CHEMBL1145382, “Novel ergopeptides as dual ligands for adenosine and dopamine receptors” (J Med Chem, 2007).
# Activity calls are given as the source filed them. The rule behind the calls is not given here. Non-standard residues stand in square brackets, D forms with d. Residues, ends and D or L forms follow the SMILES beside them. Phe(4-F) = N[C@@H](Cc1ccc(F)cc1)C(=O)O; hCha = N[C@@H](CCC1CCCCC1)C(=O)O
# How the values were obtained:
# [1] = molecular target: D(1A) dopamine receptor (Homo sapiens) (UniProt P21728); assay: Displacement of [3H]SCH 23390 from dopamine D1 receptor in lamb striatum membrane at 50 uM after 1 hr; format: cell membranes; settings: Ovis aries, target entry is the homologue from another species
# Outline: (§1)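 Single-concentration screen at 50 µM ergopeptide on lamb striatal membranes (0.5 mg protein/mL), 22 °C, 50 mM Tris-HCl pH 7.4. Radioligands: [3H]SCH 23390 1.2 nM (D1), [3H]YM 09151-2 0.9 nM (D2), [3H]R-PIA 2.2 nM (A1, with MgCl2 and ADA), [3H]CGS 21680 20.1 nM (A2A, with MgCl2 and ADA). Specific binding displaced, after filtration and scintillation counting.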
# [2] = molecular target: D(2) dopamine receptor (Homo sapiens) (UniProt P14416); assay: Displacement of [3H]YM 09151-2 from dopamine D2 receptor in lamb striatum membrane at 50 uM after 2 hrs; format: cell membranes; settings: Ovis aries, target entry is the homologue from another species; outline: as §1
# [3] = molecular target: T1, Adenosine receptor A1 (Homo sapiens) (UniProt P30542); assay: Displacement of [3H]R-PIA from adenosine A1 receptor in lamb striatum membrane at 50 uM after 1 hr; format: cell membranes; settings: Ovis aries, target entry is the homologue from another species; outline: as §1
# T1 sequence (whole entry): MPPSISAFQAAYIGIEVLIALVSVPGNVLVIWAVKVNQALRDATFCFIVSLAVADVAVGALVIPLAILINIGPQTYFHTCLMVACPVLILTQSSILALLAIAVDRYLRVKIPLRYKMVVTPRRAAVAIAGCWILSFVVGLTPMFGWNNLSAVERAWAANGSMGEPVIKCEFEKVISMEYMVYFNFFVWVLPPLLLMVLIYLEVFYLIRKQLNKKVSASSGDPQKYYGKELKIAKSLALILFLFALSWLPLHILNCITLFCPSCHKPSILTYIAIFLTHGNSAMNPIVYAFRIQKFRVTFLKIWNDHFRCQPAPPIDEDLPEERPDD
# Adenosine receptor A2a [4] = molecular target: T2, Adenosine receptor A2a (Homo sapiens, UniProt P29274); assay: Displacement of [3H]CGS 21680 from adenosine A2A receptor in lamb striatum membrane at 50 uM after 2 hrs; format: cell membranes; settings: Ovis aries, target entry is the homologue from another species; outline: as §1
# [5] = molecular target: T1, Adenosine receptor A1 (Homo sapiens); assay: Agonist activity at adenosine A1 receptor transfected in mouse L(tk-) cells assessed as decrease in forskolin-induced cAMP levels; format: functional, cell-based
# Outline: (§2)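 Mouse Ltk- fibroblasts cotransfected with human A1R and D1R, preincubated 5-10 min at 22 °C with 50 µM SCH to block D1R. Then 50 µM zardaverine, 10 µM forskolin, and 50 µM ergopeptide, with or without 20 nM R-PIA or 50 µM DPCPX. 35 min total. cAMP by enzyme immunoassay. Three to six determinations.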
# [6] = molecular target: T1, Adenosine receptor A1 (Homo sapiens); assay: Antagonist activity at adenosine A1 receptor transfected in mouse L(tk-) cells assessed as inhibition of R-PIA-induced decrease in forskolin-induced cAMP levels; format: functional, cell-based; outline: as §2
# Adenosine receptor A2a [7] = molecular target: T2, Adenosine receptor A2a; assay: Agonist activity at adenosine A2A receptor in SH-SY5Y cells assessed as CGS-induced intracellular cAMP production at 50 uM; format: functional, cell-based
# Outline: (§3)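 SH-SY5Y neuroblastoma cells, endogenous A2AR, stably carrying human D2LR. Serum-starved 12-16 h, in HBSS with 50 µM zardaverine for 10 min, then 50 µM ergopeptide, alone or with the A2AR agonist CGS. 35 min total incubation. cAMP by competitive enzyme immunoassay. Three to six determinations, Student's t test.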
# [8] = molecular target: D(2) dopamine receptor (Homo sapiens) (UniProt P14416); assay: Antagonist activity at dopamine D2 receptor in SH-SY5Y cells assessed as effect on forskolin-activated intracellular cAMP production at 50 uM; format: functional, cell-based
# Outline: (§4)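 SH-SY5Y cells expressing human D2LR, preincubated 5-10 min at 22 °C with 5 µM ZM to block A2AR. Then 50 µM zardaverine, 10 µM forskolin, and 50 µM ergopeptide, with or without 150 nM quinpirole or 50 µM raclopride. 35 min total. cAMP by enzyme immunoassay. Three to six determinations, t test.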
# [9] = molecular target: D(1A) dopamine receptor (Homo sapiens) (UniProt P21728); assay: Agonist activity at dopamine D1 receptor transfected in mouse L(tk-) cells assessed as stimulation of cAMP levels; format: functional, cell-based
# Outline: (§5)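 Mouse Ltk- fibroblasts cotransfected with human A1R and D1R, serum-starved 12-16 h. In HBSS with 50 µM zardaverine, then 50 µM ergopeptide, with or without 20 nM SKF or 50 µM SCH. 35 min total incubation. cAMP by competitive enzyme immunoassay. Three to six determinations, t test.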
# [10] = molecular target: D(1A) dopamine receptor (Homo sapiens) (UniProt P21728); assay: Antagonist activity at dopamine D1 receptor transfected in mouse L(tk-) cells assessed as inhibition of SKF-induced stimulation of forskolin-induced cAMP levels; format: functional, cell-based; outline: as §5
# Adenosine receptor A2a [11] = molecular target: T2, Adenosine receptor A2a; assay: Displacement of [3H]CGS 21680 from adenosine A2A receptor in lamb striatum membrane after 2 hrs; format: cell membranes, Ovis aries; settings: target entry is the homologue from another species
# Outline: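 Lamb striatal membranes (0.5 mg protein/mL), 22 °C, 50 mM Tris-HCl pH 7.4, with increasing ergopeptide concentrations. Conditions per receptor: D1 1.2 nM [3H]SCH 23390, 1 mM dopamine nonspecific. D2 0.9 nM [3H]YM 09151-2, 100 µM raclopride nonspecific. A1 2.2 nM [3H]R-PIA, 10 mM MgCl2, 0.2 U/mL ADA, 50 µM R-PIA nonspecific. A2A 20.1 nM [3H]CGS 21680, 10 mM MgCl2, 2 U/mL ADA, 1 mM CGS 21680 nonspecific. Filtration, scintillation counting. KD by nonlinear one- or two-site fit. Three to six determinations.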
# [12] = molecular target: D(2) dopamine receptor (Homo sapiens) (UniProt P14416); assay: Agonist activity at dopamine D2 receptor in SH-SY5Y cells assessed as inhibition of forskolin-activated intracellular cAMP production at 50 uM; format: functional, cell-based; outline: as §4
# Adenosine receptor A2a [13] = molecular target: T2, Adenosine receptor A2a; assay: Antagonist activity at adenosine A2A receptor in SH-SY5Y cells assessed as CGS-induced intracellular cAMP production at 50 uM; format: functional, cell-based; outline: as §3
# D(2) dopamine receptor (Homo sapiens), sequence (P14416 whole entry): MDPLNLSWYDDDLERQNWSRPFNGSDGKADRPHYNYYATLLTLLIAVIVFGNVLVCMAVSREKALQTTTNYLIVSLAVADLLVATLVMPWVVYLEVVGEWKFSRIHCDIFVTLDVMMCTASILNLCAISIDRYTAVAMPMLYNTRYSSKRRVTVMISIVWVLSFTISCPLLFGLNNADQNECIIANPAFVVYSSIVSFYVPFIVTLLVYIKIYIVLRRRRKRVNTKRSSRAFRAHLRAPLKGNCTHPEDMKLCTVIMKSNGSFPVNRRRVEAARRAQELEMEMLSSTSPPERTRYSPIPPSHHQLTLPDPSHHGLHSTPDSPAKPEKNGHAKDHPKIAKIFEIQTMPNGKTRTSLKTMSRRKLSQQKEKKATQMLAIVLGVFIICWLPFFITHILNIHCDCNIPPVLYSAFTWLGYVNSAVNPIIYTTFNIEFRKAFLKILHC
# D(1A) dopamine receptor (Homo sapiens), sequence (P21728 whole entry): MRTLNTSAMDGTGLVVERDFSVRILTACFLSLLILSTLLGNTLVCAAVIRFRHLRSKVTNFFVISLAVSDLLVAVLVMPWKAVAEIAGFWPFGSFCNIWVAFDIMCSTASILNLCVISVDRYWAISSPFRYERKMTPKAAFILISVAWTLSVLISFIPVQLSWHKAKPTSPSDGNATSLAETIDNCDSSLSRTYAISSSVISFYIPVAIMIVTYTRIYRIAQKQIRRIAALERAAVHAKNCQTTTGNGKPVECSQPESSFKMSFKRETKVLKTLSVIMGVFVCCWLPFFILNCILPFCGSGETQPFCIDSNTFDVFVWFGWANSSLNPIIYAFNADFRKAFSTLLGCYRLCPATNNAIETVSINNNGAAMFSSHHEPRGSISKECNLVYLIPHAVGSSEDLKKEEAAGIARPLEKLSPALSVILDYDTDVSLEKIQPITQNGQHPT
# T2 sequence (P29274 whole entry): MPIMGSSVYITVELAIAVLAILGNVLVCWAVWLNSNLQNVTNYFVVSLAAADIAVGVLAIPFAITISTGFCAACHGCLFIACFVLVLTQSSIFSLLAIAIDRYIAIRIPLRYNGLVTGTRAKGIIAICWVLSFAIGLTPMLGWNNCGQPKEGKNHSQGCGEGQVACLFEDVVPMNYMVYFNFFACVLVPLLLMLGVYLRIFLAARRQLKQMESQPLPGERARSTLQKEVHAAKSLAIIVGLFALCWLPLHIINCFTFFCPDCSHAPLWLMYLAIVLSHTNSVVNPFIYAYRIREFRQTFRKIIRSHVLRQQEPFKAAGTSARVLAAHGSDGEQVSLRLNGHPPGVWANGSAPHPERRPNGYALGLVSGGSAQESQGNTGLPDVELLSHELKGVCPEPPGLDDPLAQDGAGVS
SMILES,Activity [1],Activity [2],Activity [3],Activity (Adenosine receptor A2a [4]),Activity [5],Activity [6],Activity (Adenosine receptor A2a [7]),Activity [8],Activity [9],Activity [10],Kd (Adenosine receptor A2a [11]),Activity [12],Activity (Adenosine receptor A2a [13])
CC(=O)N[C@H](C(=O)N[C@@H](CCC1CCCCC1)C(=O)N1CCCC(C(N)=O)C1)C(C)C (stereo partly drawn),< 40%,< 40%,< 40%,< 40%,–,–,–,–,–,–,–,–,–
CC(=O)N[C@@H](Cc1ccc([N+](=O)[O-])cc1)C(=O)N[C@@H](Cc1ccc(F)cc1)C(=O)N1CCCC(C(N)=O)C1 (stereo partly drawn),< 40%,< 40%,< 40%,< 40%,–,–,–,–,–,–,–,–,–
CN1C[C@H](C(N)=O)C=C2c3cccc4[nH]cc(c34)C[C@H]21,< 40%,< 40%,< 40%,< 40%,–,–,–,–,–,–,–,–,–
CC(C)[C@H](NC(=O)[C@@H]1C=C2c3cccc4[nH]cc(c34)C[C@H]2N(C)C1)C(=O)N[C@@H](Cc1ccc(F)cc1)C(=O)N1CCC[C@H]1C(N)=O,< 40%,< 40%,< 40%,< 40%,inactive,Active,inactive,Active,Active,inactive,–,–,–
CC(=O)N[C@@H](CCC1CCCCC1)C(=O)N[C@@H](Cc1ccc(F)cc1)C(=O)N1CCC[C@H]1C(N)=O (Ac-[hCha]-[Phe(4-F)]-Pro-NH2),< 40%,< 40%,< 40%,< 40%,–,–,–,–,–,–,–,–,–
CN1C[C@H](C(=O)N[C@@H](CCC2CCCCC2)C(=O)N[C@@H](Cc2ccc(F)cc2)C(=O)N2CCC[C@H]2C(N)=O)C=C2c3cccc4[nH]cc(c34)C[C@H]21,< 40%,< 40%,< 40%,< 40%,inactive,Active,inactive,–,Active,inactive,33 µM,Active,–
CN1C[C@H](C(=O)N[C@@H](Cc2ccc([N+](=O)[O-])cc2)C(=O)N[C@@H](CCC2CCCCC2)C(=O)N2CCCC(C(N)=O)C2)C=C2c3cccc4[nH]cc(c34)C[C@H]21 (stereo partly drawn),< 40%,< 40%,< 40%,< 40%,inactive,Active,inactive,–,Active,inactive,–,Active,–
CC(C)[C@H](NC(=O)[C@H]1C=C2c3cccc4[nH]cc(c34)C[C@H]2N(C)C1)C(=O)N[C@@H](Cc1ccc([N+](=O)[O-])cc1)C(=O)N1CCC[C@H]1C(N)=O,< 40%,< 40%,< 40%,< 40%,inactive,Active,inactive,–,Active,inactive,–,Active,Active
CC(C)[C@H](NC(=O)[C@@H]1C=C2c3cccc4[nH]cc(c34)C[C@H]2N(C)C1)C(=O)N[C@@H](Cc1ccc([N+](=O)[O-])cc1)C(=O)N1CCC[C@H]1C(N)=O,< 40%,< 40%,< 40%,< 40%,inactive,Active,inactive,–,Active,inactive,–,Active,Active
CC(=O)N[C@@H](Cc1ccc([N+](=O)[O-])cc1)C(=O)N[C@H](C(=O)N1c2ccccc2C[C@H]1C(N)=O)C(C)C,< 40%,< 40%,< 40%,< 40%,–,–,–,–,–,–,–,–,–
